Molecules are shown by their SMILES. Calls of active or inactive are those of the source. The calls are words filed in the database; no cut-off is given here. Bounds are passed on as bounds.

The test system of assay [1] is MDA-MB-231. Kind of assay: Cytotoxicity against human MDA-MB-231 cells after 72 hrs by SRB assay. It is filed as functional. The conditions noted are these: MDA-MB-231, 72 h. A digest of the protocol:
(§1)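 SRB growth assay: 5 × 10³ cells/well in RPMI, attached 18 h drug-free, then compound added in DMSO/H₂O 3:7 for 72 h. Fixed with cold 50% TCA 60 min at 4 °C, stained 0.4% SRB in 1% acetic acid 10 min, bound dye solubilized in Tris, OD 490 nm. GI50 from 100[(T−T0)/(C−T0)] = 50; mean of triplicates.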

Assay [2] has as its system HT-29. In words: Cell cycle arrest in human HT-29 cells assessed as accumulation at G2/M phase at 1 uM after 24 hrs by flow cytometry. It is filed as functional. In outline: (§2)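 HT-29 cells incubated at 1 μM for 24, 48 or 72 h alongside untreated controls. (3-5) × 10⁵ cells fixed overnight in 70% ethanol at 4 °C, PBS-washed three times, then treated 1 h at room temperature with 1 mg/mL RNase A and 20 μg/mL propidium iodide. DNA content read by flow cytometry; apoptosis taken as % cells in sub-G1 peak. Representative of three independent experiments.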

For assay [3], the system named is HT-29. In words: Cell cycle arrest in human HT-29 cells assessed as accumulation at G0/G1 phase at 1 uM after 48 hrs by flow cytometry. It is filed as functional. In outline: as §2
Assay [4] has as its system HT-29. Kind of assay: Induction of apoptosis in human HT-29 cells assessed as accumulation at subG1 phase at 1 uM after 48 hrs by flow cytometry. It is filed as functional. In outline: as §2
Assay [5] deals with HT-29. In words: Cytotoxicity against human HT-29 cells after 72 hrs by SRB assay. In kind it is functional. Particulars: HT-29, 72 h. A digest of the protocol: as §1
For assay [6], the system named is HT-29. Kind of assay: Induction of microtubule disruption in human HT-29 cells at 1 uM after 24 hrs. It is filed as cell-based. A digest of the protocol: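 HT-29 cells on poly-L-lysine coverslips exposed to 1 μM for 24 h, washed in HPEM (pH 6.6), fixed with 4% paraformaldehyde 15 min, permeabilized with 0.5% Triton X-100. Anti-α-tubulin mouse monoclonal (1:150, 1 h) then CY3 anti-mouse IgG (1 h, 4 °C); nuclei DAPI-stained; imaged by confocal microscopy. Representative of at least three experiments.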

The subject of assay [7] is HT-29. In words: Cell cycle arrest in human HT-29 cells assessed as accumulation at S phase at 1 uM after 72 hrs by flow cytometry. In kind it is functional. In outline:
as §2

The test system of assay [8] is HT-29. In words: Cell cycle arrest in human HT-29 cells assessed as accumulation at G0/G1 phase at 1 uM after 24 hrs by flow cytometry. In kind it is functional. In outline:
as §2

Assay [9] relates to HT-29. Kind of assay: Cell cycle arrest in human HT-29 cells assessed as accumulation at S phase at 1 uM after 48 hrs by flow cytometry. In kind it is functional. In outline:
as §2

The subject of assay [10] is HT-29. Kind of assay: Induction of apoptosis in human HT-29 cells assessed as accumulation at subG1 phase at 1 uM after 72 hrs by flow cytometry. It is filed as functional. In outline: as §2
For assay [11], the system named is HT-29. Kind of assay: Induction of apoptosis in human HT-29 cells assessed as accumulation at subG1 phase at 1 uM after 24 hrs by flow cytometry. In kind it is functional. A digest of the protocol: as §2
The subject of assay [12] is HT-29. Kind of assay: Cell cycle arrest in human HT-29 cells assessed as accumulation at G2/M phase at 1 uM after 48 hrs by flow cytometry. In kind it is functional. A digest of the protocol:
as §2

For assay [13], the system named is A549. Kind of assay: Cytotoxicity against human A549 cells after 72 hrs by SRB assay. It is filed as functional. The conditions noted are these: A549, 72 h. In outline:
as §1

Assay [14] relates to HT-29. In words: Cell cycle arrest in human HT-29 cells assessed as accumulation at S phase at 1 uM after 24 hrs by flow cytometry. It is filed as functional. In outline: as §2
The test system of assay [15] is HT-29. In words: Cell cycle arrest in human HT-29 cells assessed as accumulation at G0/G1 phase at 1 uM after 72 hrs by flow cytometry. In kind it is functional. In outline:
as §2

For assay [16], the system named is HT-29. In words: Cell cycle arrest in human HT-29 cells assessed as accumulation at G2/M phase at 1 uM after 72 hrs by flow cytometry. In kind it is functional. A digest of the protocol: as §2

Regarding `COc1cc([C@@H]2c3cc4c(cc3C=C(C=O)[C@H]2C(=O)OC/C=C/c2ccccc2)OCO4)cc(OC)c1OC`, the GI50 in [1] turned out to be 130 nM; in assay [5] it was 36 nM; in assay [13], 32 nM. In addition, the Activity in [2] came to 96.4%; in assay [3], 5.3%; in [4], 5.2%; in assay [7] it was 22%; in assay [8] it was 1.4%; in assay [9], 4.2%. In addition, the Activity came out at 33.7% in [10]; 0.4% in assay [11]; 85.3% in assay [12]; 1.8% in assay [14]; 21.1% in [15]; 23.2% in assay [16]. In addition, the result in [6] was Active.
Turning to `CCC/N=C/C1=Cc2cc3c(cc2[C@@H](c2cc(OC)c(OC)c(OC)c2)[C@@H]1C(=O)OC)OCO3`, the values for the 50% growth inhibitory concentration (GI50) in assay [1], in assay [5] and in assay [13] were 1300 nM, 41 nM and 41 nM, respectively.
`CCOC(=O)[C@@H]1C(C=O)=Cc2cc3c(cc2[C@H]1c1cc(OC)c(OC)c(OC)c1)OCO3`: the GI50 in assay [1] was 540 nM; in assay [5] it was 200 nM; in assay [13] it was 180 nM.
Take `CC/N=C/C1=Cc2cc3c(cc2[C@@H](c2cc(OC)c(OC)c(OC)c2)[C@@H]1C(=O)OC)OCO3`: the 50% growth inhibitory concentration (GI50) in [5] is 2.2 nM; in assay [13] it was 22 nM.
With `CCOC(=O)COC(=O)[C@H]1[C@H](c2cc(OC)c(OC)c(OC)c2)c2cc3c(cc2[C@H](O)[C@H]1CO)OCO3` [ETHOXYCARBONYLMETHYL PICROPODOPHYLLATE], the results for the GI50 in [1], in [5] and in [13] were 160 nM, 180 nM and 170 nM, respectively.
Regarding `CCCNCC1=Cc2cc3c(cc2[C@@H](c2cc(OC)c(OC)c(OC)c2)[C@@H]1C(=O)OCC)OCO3`, the concentration for 50% growth inhibition (GI50) in assay [1] was 370 nM; in assay [5], 270 nM; in assay [13] it was 230 nM.
`C=CCOC(=O)[C@@H]1C(C=O)=Cc2cc3c(cc2[C@H]1c1cc(OC)c(OC)c(OC)c1)OCO3`: the GI50 in assay [1] came out at 150 nM; in assay [5], 20 nM; in assay [13], 30 nM. For the same molecule, the Activity amounted to 91.3% in assay [2]; 10.9% in assay [3]; 1.8% in assay [4]; 16.8% in assay [7]; 3.9% in assay [8]; 3.9% in [9]. Besides, the Activity was found to be 41.6% in assay [10]; 0.3% in assay [11]; 83.4% in assay [12]; 4.5% in assay [14]; 33.6% in [15]; 8% in assay [16]. Also, the outcome in [6] was Active.
With `COc1cc([C@@H]2c3cc4c(cc3[C@H](O)[C@@H](CO)[C@H]2C(=O)N2CCCC2)OCO4)cc(OC)c1OC` [PICROPODOPHYLLIC ACID PYRROLIDINYL AMIDE], the GI50 in assay [1] was 7800 nM; in assay [5] it was 7800 nM; in [13] it was 6800 nM.
Regarding `COc1cc([C@@H]2c3cc4c(cc3C=C(C=O)[C@H]2C(=O)N2CCCC2)OCO4)cc(OC)c1OC`, the concentration for 50% growth inhibition (GI50) in assay [1] amounted to 8200 nM; in assay [5], 7300 nM; in [13], 6600 nM.
On to `CCOC(=O)COC(=O)[C@@H]1C(C=O)=Cc2cc3c(cc2[C@H]1c1cc(OC)c(OC)c(OC)c1)OCO3`, for which the GI50 in assay [1] came to 110 nM; in assay [5], 28 nM; in [13], 13 nM. Besides, the Activity in assay [2] worked out at 97.6%; in assay [3], 4.7%; in [4], 6.3%; in assay [7], 19.2%; in [8] it was 1%; in [9] it was 3.4%. Besides, the Activity in assay [10] was 30.6%; in [11] it was 0.5%; in assay [12], 85.6%; in assay [14] it was 0.9%; in assay [15], 16.4%; in assay [16], 33.8%. For the same molecule, the outcome in assay [6] was Active.
Regarding `COC(=O)[C@@H]1C(CNc2ccc(C)cc2)=Cc2cc3c(cc2[C@H]1c1cc(OC)c(OC)c(OC)c1)OCO3`, the figures for the GI50 in [1], in assay [5] and in assay [13] were 1500 nM, 800 nM and 900 nM, respectively.
`COc1cc([C@@H]2c3cc4c(cc3[C@H](O)[C@H]3COC(=O)[C@H]23)OCO4)cc(OC)c1OC` [PODOFILOX]: the figures for the 50% growth inhibitory concentration (GI50) in [5] and in [13] were 24 nM and 12 nM, respectively.
As for `CCCCCCCOC(=O)[C@H]1[C@H](c2cc(OC)c(OC)c(OC)c2)c2cc3c(cc2[C@H](O)[C@H]1CO)OCO3` [HEPTYL PICROPODOPHYLLATE], the GI50 in [1] came out at 180 nM; in assay [5] it was 160 nM; in assay [13], 190 nM.
For the molecule `COc1ccc(NCC2=Cc3cc4c(cc3[C@@H](c3cc(OC)c(OC)c(OC)c3)[C@@H]2C(=O)N2CCCC2)OCO4)cc1`, the GI50 in [1] was > 17000 nM; in assay [5], 15000 nM; in assay [13], 15000 nM.
For the molecule `CCOC(=O)[C@H]1[C@H](c2cc(OC)c(OC)c(OC)c2)c2cc3c(cc2[C@H](O)[C@H]1CO)OCO3` [ETHYL PICROPODOPHYLLATE], the results for the GI50 in [1], in assay [5] and in assay [13] were 90 nM, 90 nM and 70 nM, respectively.
Take `CCNC(=O)[C@H]1[C@H](c2cc(OC)c(OC)c(OC)c2)c2cc3c(cc2[C@H](O)[C@H]1CO)OCO3`: the GI50 in assay [1] came to 10000 nM; in assay [5], 10000 nM; in [13] it was 9800 nM.
As for `COC(=O)[C@@H]1C(/C=N/c2ccc(OC)cc2)=Cc2cc3c(cc2[C@H]1c1cc(OC)c(OC)c(OC)c1)OCO3`, the concentration for 50% growth inhibition (GI50) in [5] was 9.4 nM; in [13] it was 94 nM.
For `CCNCC1=Cc2cc3c(cc2[C@@H](c2cc(OC)c(OC)c(OC)c2)[C@@H]1C(=O)OC)OCO3`, the 50% growth inhibitory concentration (GI50) in assay [1] is 2600 nM; in assay [5], 400 nM; in assay [13] it was 700 nM.
For `CCCNCC1=Cc2cc3c(cc2[C@@H](c2cc(OC)c(OC)c(OC)c2)[C@@H]1C(=O)OC)OCO3` the same measures were 5500 nM, 1000 nM and 1500 nM.
The matching figures for `CCC/N=C/C1=Cc2cc3c(cc2[C@@H](c2cc(OC)c(OC)c(OC)c2)[C@@H]1C(=O)OCc1cc(OC)c(OC)c(OC)c1)OCO3`: 130 nM, 4.3 nM and 5.2 nM.
For `CCC/N=C/C1=Cc2cc3c(cc2[C@@H](c2cc(OC)c(OC)c(OC)c2)[C@@H]1C(=O)OCC)OCO3` the same measures were 1200 nM, 390 nM and 230 nM.
For the molecule `COc1cc([C@@H]2c3cc4c(cc3[C@H](O)[C@@H](CO)[C@H]2C(=O)OCCCBr)OCO4)cc(OC)c1OC`, the concentration for 50% growth inhibition (GI50) was 34 nM in assay [1], 22 nM in assay [5] and > 17000 nM in assay [13].
The matching figures for `COC(=O)[C@@H]1C(CNc2ccc(OC)cc2)=Cc2cc3c(cc2[C@H]1c1cc(OC)c(OC)c(OC)c1)OCO3`: 2400 nM, 700 nM and 1000 nM.
For `COC(=O)[C@@H]1C(C=O)=Cc2cc3c(cc2[C@H]1c1cc(OC)c(OC)c(OC)c1)OCO3` [PODOPHYLLIC ALDEHYDE] the same measures were 200 nM, 38 nM and 61 nM.
The matching figures for `CCCNCC1=Cc2cc3c(cc2[C@@H](c2cc(OC)c(OC)c(OC)c2)[C@@H]1C(=O)OCc1cc(OC)c(OC)c(OC)c1)OCO3`: 6400 nM, 2000 nM and 1900 nM.
Consider `CCNCC1=Cc2cc3c(cc2[C@@H](c2cc(OC)c(OC)c(OC)c2)[C@@H]1C(=O)N1CCCC1)OCO3`, for which the GI50 in assay [1], in [5] and in assay [13] was > 20000 nM in each case.
As for `C=CCOC(=O)[C@H]1[C@H](c2cc(OC)c(OC)c(OC)c2)c2cc3c(cc2[C@H](O)[C@H]1CO)OCO3` [ALLYL PICROPODOPHYLLATE], the concentration for 50% growth inhibition (GI50) in assay [1] stood at 110 nM; in [5], 80 nM; in [13], 120 nM.
Turning to `COc1cc([C@@H]2c3cc4c(cc3[C@H](O)[C@@H](CO)[C@H]2C(=O)OC/C=C/c2ccccc2)OCO4)cc(OC)c1OC` [CINNAMYL PICROPODOPHYLLATE], the concentration for 50% growth inhibition (GI50) came to 180 nM in assay [1], 150 nM in assay [5] and 200 nM in assay [13].

The record behind these values is ChEMBL document CHEMBL1154766, “Synthesis and biological evaluation of new podophyllic aldehyde derivatives with cytotoxic and apoptosis-inducing activities” (2010).
